Screening results from PubChem BioAssay.
Sampled rows, rich in hits. Any-hit rate of the full collection: about 6.7%.
CHOP inhibitor: CHOP inhibition in unfolded protein response; CHO-K1 CHOP-promoter luciferase, tunicamycin-induced, 15-18 h; inhibition, % at 10 µM; hit rate 3.8% among 220,000; AID 2732;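 active = compounds that reduced the stress-induced luciferase reporter signal by more than about 70% of percent inhibition, limit read from the data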;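 note: 0% = tunicamycin plus vehicle and 100% = wells without tunicamycin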
PREPL inh: human PREPL enzyme inhibition; Q4J6C6; recombinant PREPL, fluorescence polarization activity-based probe; inhibition, % at 5.96 µM; hit rate 0.68% among 320,000; in the data active = inhibition above about 43%;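 note: 0% = enzyme with DMSO and 100% = wells lacking enzyme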
Target sequence (Q4J6C6 whole entry, looked up): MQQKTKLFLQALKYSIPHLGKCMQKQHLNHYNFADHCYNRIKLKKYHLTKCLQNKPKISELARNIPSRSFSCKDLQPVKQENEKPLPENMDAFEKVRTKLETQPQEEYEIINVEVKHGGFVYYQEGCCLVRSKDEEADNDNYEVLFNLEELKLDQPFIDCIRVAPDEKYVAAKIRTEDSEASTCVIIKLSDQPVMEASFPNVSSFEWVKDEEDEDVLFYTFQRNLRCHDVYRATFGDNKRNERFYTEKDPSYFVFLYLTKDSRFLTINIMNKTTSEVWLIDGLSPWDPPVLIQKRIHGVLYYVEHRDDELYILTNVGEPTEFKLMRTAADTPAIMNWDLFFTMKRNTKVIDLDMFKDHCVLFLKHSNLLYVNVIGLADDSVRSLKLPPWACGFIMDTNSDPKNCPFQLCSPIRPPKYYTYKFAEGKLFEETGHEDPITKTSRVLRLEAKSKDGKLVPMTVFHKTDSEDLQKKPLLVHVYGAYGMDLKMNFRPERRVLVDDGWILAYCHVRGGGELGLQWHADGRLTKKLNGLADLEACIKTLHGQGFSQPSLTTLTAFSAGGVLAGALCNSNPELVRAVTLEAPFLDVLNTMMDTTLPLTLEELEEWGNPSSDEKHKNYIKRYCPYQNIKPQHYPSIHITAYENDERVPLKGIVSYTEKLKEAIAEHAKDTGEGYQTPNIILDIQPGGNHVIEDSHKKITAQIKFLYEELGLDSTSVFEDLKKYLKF
CSC inhib: cancer stem cell inhibition; AID 2717; inhibition, % at 7.5 µM; cancer stem cell-like cells viability, luminescence; hit rate 1.1% among 300,000; in the data active = inhibition above about 75%; tested in HMLE shEcad cells
Beta apoptosis: beta cell apoptosis inhibition; AID 435005; INS-1E cytokine-induced death, ATP luminescence, 48 h; percent of positive-control rescue, neutral wells zero; hit rate 0.8% among 300,000; protection from apoptosis, % (test concentration not listed);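 active = Every replicate reaches about 75%, or at least half do and their mean reaches it too, limit read from the data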;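 note: 0% = cytokine-treated negative control wells and 100% = positive control rescue; higher means more ATP so stronger rescue from cytokine killing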
T cruzi inh: blocks replication of Trypanosoma cruzi; T. cruzi beta-gal in NIH3T3, luminescence, 90 h; inhibition, % (concentration not given with the values); hit rate 1.4% among 300,000; AID 1885;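 active = mean inhibition across valid replicates above about 55%, limit read from the data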;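 note: signal also drops with host cell toxicity which is not excluded here; 0% = plate median of DMSO wells and 100% = zero luminescence signal; higher percent means less beta-gal luminescence so fewer parasites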
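System – NIH/3T3 host cells with β-galactosidase reporter T. cruzi · Doses – single 50 nL compound addition per well in DMSO · Reagent – 5000 T. cruzi trypomastigotes/well · Medium – Low-serum DMEM with 2% FBS · Timing – ≥90 h infection period, 3 h prior cell attachment · Evaluation – parasite load inhibition, % · Technique – GalScreen luminescence, 60 min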
NR3A LBD binder: NR3A (human) ligand-binding domain modulation | hit rate 2.5% among 340,000 | NR3A LBD differential scanning fluorimetry, Tm shift; 0% = protein alone, 100% = glycine-bound protein | Tm shift relative to glycine control, % at 25 µM | AID 1259313;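 active = melting temperature shift of at least 10% of the positive control shift, at one fixed dose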
* marks the source's active call; other numbers are inactive results.

How did COc1ccc(C(=O)N[C@H](C(=O)OCCCOC(=O)[C@@H](NC(=O)c2ccc(OC)cc2)C(C)C)C(C)C)cc1 do in these assays?
NR3A LBD binder: -1

How did CN1CCc2c(sc(NC(=O)c3ccc([N+](=O)[O-])o3)c2C(N)=O)C1 do in these assays?
PREPL inh: 19; CSC inhib: 44; Beta apoptosis: -9; T cruzi inh: 64*; NR3A LBD binder: -4

How did COc1ccc([C@H]2CC(=O)C=C(c3ccc(OC)c(F)c3)C2)cc1 do in these assays?
CSC inhib: -6; Beta apoptosis: -2; NR3A LBD binder: 0

How did CCOc1ccc(C(=O)Oc2ccc(NC(C)=O)cc2)cc1 do in these assays?
CHOP inhibitor: 83*; PREPL inh: 24; CSC inhib: -8; Beta apoptosis: -5; T cruzi inh: -14

How did O=C(O)CCCN1C(=O)/C(=C/c2cn(-c3ccccc3)nc2-c2cccs2)SC1=S do in these assays?
CHOP inhibitor: 85*; T cruzi inh: 35; NR3A LBD binder: 3

How did Cc1ccc(CN(C)C(=O)c2ccccc2NC(=O)c2ccccc2)o1 do in these assays?
PREPL inh: 3; NR3A LBD binder: 0

How did Cc1cc(C)cc(C(=O)OCC(=O)NC(=O)NC2CCCC2)c1 do in these assays?
PREPL inh: -1; Beta apoptosis: -10; NR3A LBD binder: 0

What do the screens show for `COc1cc(C(=O)Nc2ccc3c(c2)Cc2cc(NC(=O)c4cc(OC)c(OC)c(OC)c4)ccc2-3)cc(OC)c1OC`?
CHOP inhibitor: 47; PREPL inh: 8; CSC inhib: -2; Beta apoptosis: -9; T cruzi inh: 7; NR3A LBD binder: 24*

What do the screens show for `C=C1CCC2[C@](C)(CO[C@@H]3O[C@H](CO)[C@@H](O)[C@H](O)[C@H]3O)CCC[C@@]2(C)[C@@H]1CCC1=CCOC1=O` (some centres undefined)?
PREPL inh: 3; CSC inhib: -11; Beta apoptosis: -3; NR3A LBD binder: -2

How did O=C(CN(C(=O)CCC(=O)Nc1nccs1)c1ccccc1F)NCC1CCCO1 (centres undefined) do in these assays?
CHOP inhibitor: 73*; PREPL inh: 16; CSC inhib: -1; Beta apoptosis: -2; T cruzi inh: 0; NR3A LBD binder: 7

How did Cn1c(=O)c2[nH]c(C(O)c3ccc(Cl)cc3)nc2n(C)c1=O (centres undefined) do in these assays?
NR3A LBD binder: -1

What do the screens show for `COc1ccccc1NS(=O)(=O)c1cccc(NC(=O)c2sc3ccccc3c2Cl)c1`?
CHOP inhibitor: 37; PREPL inh: -3; Beta apoptosis: 2; T cruzi inh: 78*; NR3A LBD binder: 1

What do the screens show for `Cc1nc(SCC(=O)NC(C)c2ccccc2)c2oc3ccccc3c2n1` (centres undefined)?
CHOP inhibitor: 6; PREPL inh: 2; CSC inhib: -5; Beta apoptosis: -1; T cruzi inh: 11; NR3A LBD binder: -1

How did CC1=N/C(=C/c2cccnc2)C(=O)O1 do in these assays?
CHOP inhibitor: 5; PREPL inh: -4; CSC inhib: -18; Beta apoptosis: -8; T cruzi inh: -9; NR3A LBD binder: -1

How did O=C(Nc1ccccc1F)c1ccc([N+](=O)[O-])s1 do in these assays?
CHOP inhibitor: 0; PREPL inh: 0; CSC inhib: 5; Beta apoptosis: 9; T cruzi inh: 65*; NR3A LBD binder: 0

Results for Cc1c(Cl)cccc1NC(=O)c1nc(C)n(-c2cc(OC(C)C)c(Cl)cc2Cl)n1 ?
CHOP inhibitor: 43; PREPL inh: 3; CSC inhib: 21; Beta apoptosis: -15; T cruzi inh: 56*; NR3A LBD binder: 1

Results for Cn1c(SCC(=O)N2CCN(c3ccccc3)CC2)nnc1-c1ccncc1 ?
CHOP inhibitor: 23; PREPL inh: 18; CSC inhib: -16; Beta apoptosis: -3; T cruzi inh: -5; NR3A LBD binder: 11*

What do the screens show for `Cc1ccc(/C=N\NC(=O)/C(=C\Nc2nccc(C)n2)NC(=O)c2ccccc2)cc1`?
CHOP inhibitor: -5; PREPL inh: 5; CSC inhib: -13; Beta apoptosis: -5; T cruzi inh: -3; NR3A LBD binder: -2

Results for Cc1cc(=O)n(CCO)c(O)c1C#N ?
CHOP inhibitor: 0; PREPL inh: -8; CSC inhib: -10; Beta apoptosis: 2; T cruzi inh: -7; NR3A LBD binder: -3
